Assay outcomes as filed in PubChem.
NR2E3 ag-1 – NR2E3 (human) agonism | Q9Y5X4 | GST-NR2E3/biotin-RetCOR TR-FRET, 1536-well | inhibition of corepressor binding, % at 4.78 µM | 0.12% of 320,000 active | AID 2300;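 active = percent inhibition above the cutoff of mean plus 3 SD of all tested compounds, set per screening campaign, cut at about 20% in these data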;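 note: 0% = DMSO wells and 100% = biotin wells as full block of FRET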
Target sequence (Q9Y5X4 whole entry, looked up): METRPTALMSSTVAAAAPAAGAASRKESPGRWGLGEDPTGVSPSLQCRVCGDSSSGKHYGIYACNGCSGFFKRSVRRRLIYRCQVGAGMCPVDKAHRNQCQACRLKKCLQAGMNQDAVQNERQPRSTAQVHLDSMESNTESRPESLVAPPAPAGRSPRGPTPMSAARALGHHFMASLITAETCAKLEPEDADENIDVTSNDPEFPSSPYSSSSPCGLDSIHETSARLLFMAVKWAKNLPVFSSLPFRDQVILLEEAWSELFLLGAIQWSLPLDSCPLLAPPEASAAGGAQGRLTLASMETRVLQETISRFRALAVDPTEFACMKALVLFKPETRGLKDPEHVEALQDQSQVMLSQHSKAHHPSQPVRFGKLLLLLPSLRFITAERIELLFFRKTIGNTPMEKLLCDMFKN
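Test system: GST-NR2E3 and biotin-RetCOR proteins | Quantity: 1.35 nM GST-tagged NR2E3 final | Medium: Tris pH 7.5 | Also added: 7 nM biotin-RetCOR | Dosing: Compound at 4.8 µM, single dose | Timing: 5 h at 4 °C | Detection: Time-resolved FRET | Read-out basis: Percent inhibition | Benchmarks: Biotin wells as high control, 0.6% DMSO wells as low control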
PG9 Ab binder – binds the HIV-1 gp120 antibody PG9 | inhibition, % at 6.7 µM | 0.43% of 360,000 active | TR-FRET gp120-PG9 antibody binding; in the data active = inhibition above about 8.5%
Rev-erbA mod – modulates human Rev-erb alpha binding to DNA. P20393. Rev-erbα–FITC-DNA binding, fluorescence polarization, 90 min. activity, % at 10 µM. 0.79% of 370,000 active. AID 1259318;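 active = activity above about 14%, limit read from the data; passing the limit was not always enough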;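 note: 0% = DMSO wells with 35 nM protein and 100% = DMSO wells with 750 nM protein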
NR2E3 ag-2 – agonists of human NR2E3 nuclear receptor; Q9Y5X4; CHO-S Gal4-NCOR/VP16-NR2E3 two-hybrid, luciferase; inhibition of corepressor binding, % at 3.98 µM; 0.35% of 360,000 active; AID 602229;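 active = inhibition above the mean of all tested compounds plus 3 SD, cut at about 70% in these data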;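 note: 0% = DMSO with NR2E3 transfected cells and 100% = cells lacking NR2E3 construct; higher means lower luciferase signal from less NR2E3 corepressor binding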
NR2E3 ag conf – confirmation of human NR2E3 agonists | CHO-S mammalian two-hybrid NR2E3-NCOR, luciferase luminescence | inhibition, % at 3.98 µM | 51% of 2,300 active | shares compounds with NR2E3 ag-2;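 active = average inhibition above a cutoff equal to the mean inhibition of all tested compounds plus one SD, cut at about 70% in these data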;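 note: 0% = DMSO in NR2E3 cells and 100% = DMSO in cells lacking NR2E3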
GAL4-VP16 luc – reduces GAL4-VP16 reporter signal in NR2E3 counterscreen | shares compounds with NR2E3 ag-2 | CHO-S GAL4-VP16 luciferase reporter, luminescence | inhibition, % at 3.98 µM | 29% of 2,300 active;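 active = mean inhibition above a cutoff equal to the average over all tested compounds plus one standard deviation, cut at about 70% in these data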;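 note: luciferase from a UAS reporter driven by GAL4-VP16 transactivation; 0% = DMSO with VP16-transfected cells and 100% = DMSO with cells lacking VP16; higher means less reporter light so more repression of VP16 activity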
* hit, by the source's call; x = not tested or not shown. Compounds with a hit are over-represented: about 1.4% of the library has one in this group of screens.

SMILES | NR2E3 ag-1 | PG9 Ab binder | Rev-erbA mod | NR2E3 ag-2 | NR2E3 ag conf | GAL4-VP16 luc
N#Cc1cccc(NC(=O)OCCCN2CCC3(CCCCC3)C2=O)c1 | x | x | -1 | x | x | x
FC(F)(F)c1cnc(NNC(=S)Nc2ccccc2Cl)c(Cl)c1 | 6 | 0 | 1 | 52 | 66 | 66
Cc1cc(C(=O)OCc2nnc(-c3ccccc3)o2)c(C)n1-c1ccccc1 | -7 | 2 | -1 | 68 | 58 | 65
CC1CCCCC1Nc1ncnc2sccc12 (stereo unspecified) | 2 | -1 | 4 | 64 | 10 | 31
NS(=O)(=O)c1cccc(C(=O)NC2CCSc3ccccc32)c1 (stereo unspecified) | 4 | 0 | 5 | -3 | x | x
Fc1ccc2[nH]c3c(N4CCN(c5ccccc5)CC4)ncnc3c2c1 | 1 | 2 | -1 | 80* | 96* | 80*
CCC(=O)Nc1ccc2c(c1)C(=O)N(C)[C@@H]1CC[C@@H](CC(=O)NCCN3CCCCC3)O[C@H]1CO2 | x | x | 5 | x | x | x
COc1ccc(S[C@]2(C(=O)N3CCCC3)CC(=O)N(P(=O)(OC)OC)[C@@H]2c2ccc(OC)cc2)cc1 | x | x | 3 | x | x | x
Cc1ccc(OCCOC(=O)c2cc(S(=O)(=O)N3CCCCC3)ccc2N2CCOCC2)cc1 | 3 | -1 | -7 | 49 | 72* | 52
O=C(O)CN1C(=O)/C(=C/c2ccc(N3CCCCC3)o2)SC1=S | 1 | 0 | -1 | -12 | x | x
CCOC(=O)C1CCN(C(c2cc3c(C)ccc(C)c3[nH]c2=O)c2nnnn2C2CCCCC2)CC1 (stereo unspecified) | 5 | 0 | 3 | -19 | x | x
CN(C)c1ncnc2c1nnn2C1OC(CO)C(O)C1O (stereo unspecified) | x | -1 | -3 | 89* | -9 | 61
Nc1nc(Cl)cc(N2CCC(c3cc(-c4ccc(Cl)cc4)n[nH]3)CC2)n1 | 4 | -1 | 4 | 91* | 98* | 73*
COc1cnc(-c2ccccn2)nc1Sc1ccc(Cl)cc1 | 1 | -2 | -1 | 70 | 12 | -24
CCCc1ccc(C(C)NC(=S)NCc2ccc(F)cc2)cc1 (stereo unspecified) | 2 | -1 | 1 | 77* | 29 | 28
C/C=C(/C)C(=O)O[C@@H]1[C@H](OC(C)=O)[C@@]2(CO)C(CC1(C)C)C1=CCC3[C@@]4(C)CC[C@H](O[C@@H]5O[C@H](C(=O)O)[C@@H](O[C@@H]6O[C@H](CO)[C@@H](O)[C@H](O)[C@H]6O)[C@H](O)[C@H]5O[C@@H]5O[C@H](CO)[C@@H](O)[C@H](O)[C@H]5O)[C@](C)(CO)C4CC[C@@]3(C)[C@]1(C)C[C@H]2O (stereo partly specified) | x | x | 1 | x | x | x
COc1ccc(-c2c(Cc3ccccc3)nc(NC(=O)c3ccccc3)n2Cc2ccccc2)cc1 | x | x | 8 | x | x | x
COc1ccc(NC(=O)c2sc(=O)n(Cc3cccc(C(F)(F)F)c3)c2C)cc1OC | x | -2 | 5 | 55 | 73* | 39
Cc1cc(=S)nc(-c2ccccn2)[nH]1 | 1 | -2 | -7 | 76* | -6 | -12
CCc1ccc(CCNC(=O)OC2CCC23CCC(c2ccccc2)CC3)cc1 (stereo unspecified) | x | x | 0 | x | x | x
O=C(Nc1scc(-c2ccccc2)c1C(=O)O)c1ccco1 | 3 | 0 | -1 | -67 | x | x
O=C(C1=C(O)C(=O)N(c2nccs2)C1c1ccccc1)c1cc2ccccc2o1 (stereo unspecified) | 7 | 9 | 3 | 66 | 95* | 71*
O=C(Nc1nc(-c2ccccn2)cs1)Nc1ccc(F)cc1F | 0 | 0 | 1 | 70* | 36 | -20
CCCCOc1ccc(C(=O)NC2CCCCN(Cc3cccc(Cl)c3)C2=O)cc1 (stereo unspecified) | x | x | 10 | x | x | x
CCN(CC)S(=O)(=O)c1ccc(N2CCOCC2)c(NS(=O)(=O)c2cc(C(C)(C)C)ccc2C)c1 | 1 | -2 | -7 | 50 | 66 | -18
SMILES | NR2E3 ag-1 | PG9 Ab binder | Rev-erbA mod | NR2E3 ag-2 | NR2E3 ag conf | GAL4-VP16 luc
CC(=O)Nc1cc(C)nn1-c1nc(C)cc(C)n1 | 0 | 0 | 2 | -6 | x | x
COc1ccc(-c2cc(C(=O)NN=Cc3cccn3C)[nH]n2)cc1 | x | x | -4 | x | x | x
CCOc1ccc(OCCC(=O)Nc2ccc(F)cc2C)cc1 | 2 | -2 | -2 | 50 | 15 | -25
Nc1ncnc2c1ncn2C1O[C@H](COP(=O)(O)O)[C@@H](O)[C@H]1O (stereo partly specified) | x | x | 4 | x | x | x
C#CCNC(=O)C[C@@H]1C(=O)N(Cc2ccc(OC)cc2)C2=CCN(C(=O)OC(C)(C)C)C[C@]21C(=O)OCC | x | x | 3 | x | x | x
COc1cccc(C(C)(O)c2nc(-c3ccc(N(C)C)cc3)cs2)c1 (stereo unspecified) | x | 0 | 10 | 73* | 83* | 60
O=C(O)CCN1C(=O)/C(=C/c2cccc(OCc3ccc(F)cc3)c2)SC1=S | x | x | -7 | x | x | x
C[C@H](O)[C@@H]1CN2CCc3c([nH]c4cccc(-c5ccccc5)c34)[C@@H]2C[C@@H]1N(C)C(=O)c1ccco1 | x | x | -2 | x | x | x
COCCn1c(C)cc(C(=O)COC(=O)c2cccc(O)c2)c1C | 0 | -2 | -4 | 59 | 42 | -7
COc1ccc(CNC(=O)Cn2nc(-c3ccc4c(c3)OCCO4)ccc2=O)cc1 | 1 | -2 | -2 | 6 | x | x
COC(=O)[C@@]12CCCCC3=C1N(CCC3)C(=O)[C@H]2CC(=O)N1CCN(C(=O)C2CC2)CC1 | x | x | 3 | x | x | x
COC(=O)[C@]12C[C@H](CC(=O)NCCCCc3ccccc3)C(=O)N(Cc3ccco3)C1=C[C@H](COCc1ccccc1)O[C@@H]2C | x | x | 4 | x | x | x
CCOc1ccc2nc(SCC(=O)N3c4ccccc4Sc4ccccc43)sc2c1 | 0 | -2 | 0 | 5 | x | x
Cc1nc2ccc(S(=O)(=O)Nc3cccc(-c4nc5cccnc5s4)c3C)cc2s1 | 2 | 1 | 2 | 98* | 95* | 86*
C=CCN1C(=O)[C@H](CC(=O)NCc2cccc(C(F)(F)F)c2)[C@@]2(C(=O)OCC)CCCC=C12 | x | x | -2 | x | x | x
NC(=S)NN=Cc1nccc2c(C(F)(F)C(F)(F)C(F)(F)F)cccc12 | x | 0 | 0 | 87* | -6 | 26
CC1(C(=O)Nc2cccc(C#N)c2)CCN1C(=O)CCc1ccccc1 (stereo unspecified) | x | -1 | 6 | 34 | x | x
CCOc1ccc(-c2cccc(NS(=O)(=O)c3cc([N+](=O)[O-])ccc3Cl)c2)nn1 | -3 | -2 | -2 | 53 | 18 | -4
CC(=O)c1c(C)[nH]c(C(=O)OCC(=O)c2ccc(Br)cc2)c1C | x | -1 | 2 | 57 | 86* | 56
O=C(O)[C@@H](S)[C@@H](S)C(=O)O | x | x | -2 | x | x | x
CC(C)COc1ccc(S(=O)(=O)NNC(=O)c2cc3ccccc3o2)cc1 | 0 | -2 | 0 | 75* | 76* | 68
NNc1nc2c(F)cccc2s1 | -6 | -8 | 6 | -49 | x | x
